Results as given in ChEMBL document CHEMBL1148309, “Roles of conformational and positional adaptability in structure-based design of TMC125-R165335 (etravirine) and related non-nucleoside reverse transcriptase inhibitors that are highly potent and effective against wild-type and drug-resistant HIV-1 variants” (J Med Chem, 2004).

Tests used:
Type in all cases: functional, organism-based
[1] = tested on: Human immunodeficiency virus 1; assay: Potency evaluated against NNRTI-Resistant HIV-1 strain Tyr181Cys
Outline: (§1)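 Test compound dilutions in microtiter wells; HIV added at 200-250 CCID50/well and MT4 cells at 3 × 10^4 cells/well (final). Incubated 5 days at 37 °C, 5% CO2. Cytopathic effect of replicating virus read by MTT tetrazolium colorimetry. EC50 is the dose achieving 50% infection.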

[2] = tested on: Human immunodeficiency virus 1; assay: Potency evaluated against NNRTI-Resistant HIV-1 strain Tyr188Leu; outline: as §1
[3] = tested on: Human immunodeficiency virus 1; assay: Potency evaluated against NNRTI-Resistant HIV-1 strain Val106Ala; outline: as §1
[4] = tested on: Human immunodeficiency virus 1; assay: Potency evaluated against wild type HIV-1 strain IIIB; outline: as §1
[5] = tested on: Human immunodeficiency virus 1; assay: Potency evaluated against NNRTI-Resistant HIV-1 strain Gly190Ala; outline: as §1
[6] = tested on: Human immunodeficiency virus 1; assay: Potency evaluated against NNRTI-Resistant HIV-1 strain Leu100Ile; outline: as §1
[7] = tested on: Human immunodeficiency virus 1; assay: Potency evaluated against NNRTI-Resistant HIV-1 strain Lys103Asn; outline: as §1

Row | Compound | EC50 [1] | EC50 [2] | EC50 [3] | EC50 [4] | EC50 [5] | EC50 [6] | EC50 [7]
1 | N#Cc1ccc(NC(=S)NC(=N)Cc2c(Cl)cccc2Cl)cc1 | 511 nM | 318 nM | 382 nM | 3 nM | 2 nM | 513 nM | 589 nM
2 | N#Cc1ccc(Nc2nc(N)nc(Cc3c(Cl)cccc3Cl)n2)cc1 | 277 nM | 431 nM | 26 nM | 2 nM | 1 nM | 293 nM | 41 nM
3 | N#Cc1ccc(Nc2nc(N)nc(Cc3c(Cl)ccc4[nH]ccc34)n2)cc1 | 250 nM | 1000 nM | 63 nM | 3 nM | 3 nM | 1000 nM | 63 nM
4 | N#Cc1ccc(Nc2nc(N)nc(Oc3c(Cl)cccc3Cl)n2)cc1 | 250 nM | 320 nM | 100 nM | 3 nM | – | 320 nM | 79 nM
5 | Cc1cc(C#N)cc(C)c1Oc1nc(Nc2ccc(C#N)cc2)nc(CO)c1Br | 6 nM | 6 nM | 2 nM | 4 nM | 1 nM | 2 nM | 4 nM
6 | CC(=O)c1ccc(C)cc1N[C@@H](C(N)=O)c1c(Br)cccc1Br [(R)-LOVIRIDE] | 15800 nM | 50100 nM | 1000 nM | 5 nM | 2510 nM | 50 nM | 1260 nM
7 | Cc1cc(C)c(Nc2ccnc(Nc3ccc(C#N)cc3)n2)c(C)c1 [DAPIVIRINE] | 8 nM | 40 nM | 3 nM | 1 nM | 1 nM | 16 nM | 4 nM
8 | CC(C)Nc1cccnc1N1CCN(C(=O)c2cc3cc(NS(C)(=O)=O)ccc3[nH]2)CC1 [DELAVIRDINE] | 1340 nM | 178 nM | 2240 nM | 16 nM | 38 nM | 3470 nM | 1700 nM
9 | Cc1cc(C#N)cc(C)c1Oc1nc(Nc2ccc(C#N)cc2)nc(N)c1Br [ETRAVIRINE] | 6 nM | 3 nM | 2 nM | 20 nM | […] | 3 nM | […]
10 | Cc1ccnc2c1NC(=O)c1cccnc1N2C1CC1 [NEVIRAPINE] | 5350 nM | > 100000 nM | 2410 nM | 85 nM | 3460 nM | 638 nM | 2470 nM
